HCV NS3 hel inh = HCV NS3 helicase inhibition | NS3 helicase DNA unwinding, Cy5 molecular beacon fluorescence | inhibition, % at 10.9 µM | 0.56% of 290,000 active | AID 1800;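 active = inhibition above the mean of all tested compounds plus 3 SD, set per campaign, cut at about 35% in these data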
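Material: hepatitis C virus NS3 helicase domain fragment enzyme; measured by: Cy5 fluorescence, 0 and 60 min reads; control set: DMSO and thioflavine S; incubation: 60 min unwinding reaction at 25 °C after ATP addition; read-out basis: % inhibition from 60/0 min fluorescence ratio, DMSO 0%, thioflavine S 100%; repeats: singlicate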
EBNA-1 inh = blocks EBNA-1 binding to DNA; EBNA-1 DNA binding, fluorescence polarization; inhibition, % at 14.8 µM; 0.34% of 300,000 active; in the data active = inhibition above about 28%
HCV core dimer = HCV core protein dimerization inhibition; AID 1899; inhibition, % at 5 µM; TR-FRET GST/Flag-core106 dimerization, 1536-well; 0.33% of 300,000 active;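 active = inhibition above the mean of all tested compounds plus 3 SD, set per screening campaign, cut at about 45% in these data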
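System – GST-tagged and Flag-tagged HCV core protein residues 1-106 · Repeats – one well for each compound · Technique – TR-FRET 671 and 617 nm emission · Doses – one concentration, 5 µM, in 0.5% DMSO · Times – 4 h, 22.5 °C incubation · Also added – Eu donor and XL665 acceptor anti-tag antibodies · Measure – percent inhibition of core106 dimerization signal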
EBV gp42 inh = EBV gp42 inhibition; Q1HVG2; Fluorescence polarization binding assay, mP read-out; inhibition, % (tested at 21.74 µM); 0.42% of 220,000 active; AID 1085; in the data active = inhibition above about 50%
Target sequence (Q1HVG2 whole entry, looked up): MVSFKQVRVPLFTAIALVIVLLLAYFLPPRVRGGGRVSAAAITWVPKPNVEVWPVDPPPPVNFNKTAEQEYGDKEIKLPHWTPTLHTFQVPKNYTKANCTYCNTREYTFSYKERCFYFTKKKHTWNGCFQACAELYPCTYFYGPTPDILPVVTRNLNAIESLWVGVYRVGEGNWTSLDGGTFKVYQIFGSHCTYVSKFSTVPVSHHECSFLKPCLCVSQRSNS
MEX-5 binding = C. elegans MEX-5 TCR-2 RNA binding activity; Q9XUB2; MEX-5/FITC-TCR2 RNA binding, fluorescence polarization; stronger effect = lower value; activity score (negative = inhibition of binding), % at 10 µM; 0.38% of 300,000 active; AID 1832;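 active = inhibition past about -25% in most replicates, and total fluorescence under double the plate's negative control median, limit read from the data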
ZTA counter = blocks Epstein-Barr virus ZTA, an EBNA-1 counter-screen; ZTA-DNA binding, fluorescence polarization; 0.15% of 320,000 active; P03206; AID 2234; inhibition, % at 11 µM; in the data active = inhibition above about 33%
Target sequence (P03206 whole entry, looked up): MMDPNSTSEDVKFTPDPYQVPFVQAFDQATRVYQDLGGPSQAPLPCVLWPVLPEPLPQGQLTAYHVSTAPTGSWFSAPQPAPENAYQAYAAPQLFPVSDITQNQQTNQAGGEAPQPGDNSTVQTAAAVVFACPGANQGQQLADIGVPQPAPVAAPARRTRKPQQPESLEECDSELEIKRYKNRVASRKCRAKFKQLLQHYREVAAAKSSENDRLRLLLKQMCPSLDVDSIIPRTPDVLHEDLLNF
EBNA-1 inh conf = EBNA-1 (EBV) inhibition, confirmation. shares compounds with EBNA-1 inh. Recombinant EBNA-1 DBD, Cy5-DNA fluorescence polarization. inhibition, % at 14.8 µM. 35% of 830 active;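 active = mean inhibition across replicates above a set limit taken from the earlier primary screen, cut at about 28% in these data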
ZTA DNA inh trip = ZTA (EBV) inhibition, triplicate counter-screen; Zta-ZRE DNA binding, Cy5 fluorescence polarization; inhibition, % at 11.1 µM; AID 2328; 830 tested, under 10 active; shares compounds with EBNA-1 inh;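 active = mean inhibition over triplicates above a set limit taken from the primary EBNA-1 screen, cut at about 37% in these data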;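 also: purified full length Zta protein with Cy5 labeled ZRE DNA probe; inhibitors lower polarization by freeing the labeled DNA probe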
Of the large screens only hits and unclear results are named; the others gave an inactive call (follow-up assays come after a bar, where shown). Shown are actives, neighbours in structure and some others; about 1.7% of the full set was active somewhere.

CC1CCCC(C)N1S(=O)(=O)c1ccc(NC(=O)CCn2cnc3ccccc3c2=O)cc1 (stereo unspecified)	EBNA-1 inh 47.9 | EBNA-1 inh conf 52.5 | ZTA DNA inh trip inactive
CC1CC(C)CN(S(=O)(=O)CCNC(=O)c2ccc3c(c2)OCO3)C1 (stereo unspecified)	none (no result: HCV NS3 hel inh, EBV gp42 inh)
CCOC(=O)c1ccc(CNC(=O)CSc2nc(NC(=O)c3ccccc3)c3c(C)c(C)oc3n2)cc1	EBNA-1 inh 40.1 | EBNA-1 inh conf inactive | ZTA DNA inh trip inactive
CCOC(=O)Cc1cn(C(=O)OC(C)(C)C)c2ccccc12	none (no result: HCV NS3 hel inh, EBNA-1 inh, HCV core dimer, EBV gp42 inh, MEX-5 binding)
O=C(c1ccc(CN2CCc3ccccc3C2)cc1)N1CCc2ccccc2C1	EBNA-1 inh 38 | EBNA-1 inh conf inactive | ZTA DNA inh trip inactive
O=C(CSc1nnc2c3c4c(sc3ncn12)CCCC4)NCc1ccco1	EBNA-1 inh 32.2 | EBNA-1 inh conf inactive | ZTA DNA inh trip inactive
CCn1nnc(-c2ccccc2NC(=O)c2cccc(-n3cnnn3)c2)n1	EBNA-1 inh 87.4 | EBNA-1 inh conf 83.3 | ZTA DNA inh trip inactive
Cc1csc(NC(C)c2nc3cc(Cl)c(Cl)cc3n2CCCO)n1 (stereo unspecified)	none (no result: HCV NS3 hel inh, EBV gp42 inh)
CCC(C)NC(=O)c1ccc(CSCc2ccc(Cl)cc2)o1 (stereo unspecified)	none (no result: EBV gp42 inh)
Nc1c(C(=O)N2CCCCCC2)oc2ccccc12	none (no result: EBV gp42 inh)
Cc1ccc(Nc2nc(NCC3CCCO3)nc(N)c2[N+](=O)[O-])cc1C (stereo unspecified)	EBNA-1 inh 122 | EBNA-1 inh conf 110 | ZTA DNA inh trip inactive
Cc1ccccc1N/C(=C(/C(Cl)=C(Cl)Cl)[N+](=O)[O-])n1nnc2ccccc21	none
Cc1ccc(C)c(NC(=O)Cn2nc(-c3ccccc3)nc2-c2ccccc2)c1	EBNA-1 inh 50.3 | EBNA-1 inh conf inactive | ZTA DNA inh trip inactive
Cc1cc(N2CCN(CC(O)C(F)(F)F)CC2)c2ccccc2n1 (stereo unspecified)	EBNA-1 inh active (no result: EBV gp42 inh) | EBNA-1 inh conf inactive | ZTA DNA inh trip inactive
O=C1NC(=S)S/C1=C/c1ccc(N2CCOCC2)o1	MEX-5 binding inconclusive
CC(C)C(=O)N1CCN(c2ccccc2NC(=O)c2ccco2)CC1	none (no result: EBV gp42 inh)
COC(=O)c1cc2nc(-c3ccccc3)cc(C)n2n1	none
O=C(COC(=O)CCS(=O)(=O)c1ccccc1)Nc1ccc(N2CCCCC2)cc1	none (no result: HCV NS3 hel inh, EBNA-1 inh, HCV core dimer, EBV gp42 inh, MEX-5 binding)
Cc1ccc(C(=O)OCC(=O)NCCc2ccccc2)cc1C	none (no result: HCV NS3 hel inh, EBNA-1 inh, HCV core dimer, EBV gp42 inh, MEX-5 binding)
CCCCCNC(=O)c1c[nH]c2ccc(S(=O)(=O)N3CCC4(CC3)OCCO4)cc2c1=O	EBNA-1 inh 29 | EBNA-1 inh conf inactive | ZTA DNA inh trip inactive
O=C(CSc1nnc(SCc2ccc(Cl)cc2)s1)N/N=C/c1c(Cl)cccc1Cl	EBNA-1 inh 35.3 | EBNA-1 inh conf inactive | ZTA DNA inh trip inactive
O=C(COC(=O)CCNS(=O)(=O)c1ccccc1)NNC(=O)c1ccccc1	none (no result: HCV NS3 hel inh, EBV gp42 inh)
COc1ccc(CNC(=O)CN2C(=O)C3CCCN3c3ncc(Cl)cc32)cc1 (stereo unspecified)	EBNA-1 inh 29.1 | EBNA-1 inh conf inactive | ZTA DNA inh trip inactive
COc1ccc(C2/C(=C(/O)c3ccc(C)cc3)C(=O)C(=O)N2c2ccccn2)cc1 (stereo unspecified)	none (no result: EBV gp42 inh)
O=C(CSc1nc2ccccc2s1)Nc1nccs1	EBNA-1 inh 64.5 | EBNA-1 inh conf inactive | ZTA DNA inh trip inactive
CC(=O)Nc1ccc(S(=O)(=O)Nc2ccccn2)cc1	none
COc1ccc(Cn2cccc(NC(=O)Nc3cccc(C#N)c3)c2=O)cc1	EBNA-1 inh 105.7 | EBNA-1 inh conf 117.3 | ZTA DNA inh trip inactive

High-throughput results (PubChem BioAssay)
